This passage reports IC50 results from ChEMBL document CHEMBL1145129, “Design, synthesis, and anticancer properties of 4,4'-dihydroxybenzophenone-2,4-dinitrophenylhydrazone and analogues” (J Med Chem, 2003).

The species named for assay [1] is Homo sapiens. Description: In vitro cytotoxicity against Human lung tumor cells; Not available. In kind it is functional. In a few lines:
(§1)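 Fresh surgical human tumor specimens minced to ≤0.1 mm fragments in RPMI-1640 with 10% FBS, streptomycin and penicillin (10⁶–10⁸ cells/mL), explanted into slide flasks. Exposed 24 h at 37 °C, 5% CO₂, to test agent 0.1–20 μg/mL (≥5 doses over 3 logs), in duplicate. Washed, recultured 7–14 days, fixed, HPF cell counts vs control; IC50 (SD) from percent growth.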

The species named for assay [2] is Homo sapiens. Description: In vitro cytotoxicity in Human ovary tumor cells. In kind it is functional. The settings on record: Female gonad. In a few lines: as §1
A short description of assay [3]: In vitro cytotoxicity in Human breast tumor cells. Type of assay: functional, cell-based. In outline: as §1
For assay [4], the system named is Melanoma tumor cell line. Description: In vitro cytotoxicity against Human melanoma tumor cells; Not available. Type of assay: functional, cell-based. In outline: as §1
In assay [5] the test system is Melanoma tumor cell line. Description: In vitro cytotoxicity against Human melanoma tumor cells. In kind it is functional, cell-based. In outline:
as §1

In the next assay the test system is Colon carcinoma cell. Description: In vitro cytotoxicity was tested in human colon tumor cells. In kind it is functional, cell-based. In a few lines: as §1
Assay [6] is filed under the species Homo sapiens. Description: In vitro cytotoxicity against Human lung tumor cells. Type of assay: functional. In a few lines:
as §1

≈ marks a conversion by molar mass, not a printed value.

With `CC(=O)Oc1cccc2c1-c1nn(-c3ccccc3)c(=O)c3cccc(c13)C2=O`, the 50% inhibitory concentration (IC50) entry in the assay filed under Homo sapiens [1] is “Not Active”; in the assay filed under Homo sapiens [2], > 10 µg/mL; in assay [3], > 5 µg/mL; in the assay on Melanoma tumor cell line [4], “Not Active”.
As to `O=c1c2cccc3c2c(nn1-c1ccccc1[N+](=O)[O-])-c1ccccc1-3`, the IC50 in the assay with Melanoma tumor cell line [5] is 0.4 µg/mL (≈ 1.17 µM); with Colon carcinoma cell it was > 5 µg/mL; in the assay filed under Homo sapiens [2] it was > 5 µg/mL; in assay [3], > 5 µg/mL; in the assay filed under Homo sapiens [6], > 5 µg/mL.
With `C/C(=N\Nc1ccc([N+](=O)[O-])cc1)c1ccc(O)cc1`, the IC50 result in the assay listed under Homo sapiens [1] was “Not Active”; in the assay listed under Homo sapiens [2] it was 6 µg/mL (≈ 22.1 µM); in assay [3], 5 µg/mL (≈ 18.4 µM); with Melanoma tumor cell line [4], “Not Active”.
Turning to `CC(=O)Oc1cccc2c(/N=N/c3ccc([N+](=O)[O-])cc3[N+](=O)[O-])c3cccc(O)c3c(O)c12`, the IC50 in the assay on Melanoma tumor cell line [5] is 0.097 µg/mL (≈ 0.21 µM); with Colon carcinoma cell, 0.03 µg/mL (≈ 0.0649 µM); in the assay listed under Homo sapiens [1], “Not Active”; in the assay filed under Homo sapiens [2], 0.4 µg/mL (≈ 0.865 µM); in assay [3], 0.05 µg/mL (≈ 0.108 µM).
For the compound `Nc1ccc2c(/N=N/c3ccc([N+](=O)[O-])cc3[N+](=O)[O-])c3ccccc3c(O)c2c1N`, the IC50 with Colon carcinoma cell is 5 µg/mL (≈ 12 µM); in the assay listed under Homo sapiens [1], “Not Active”; in the assay filed under Homo sapiens [2] it was 6 µg/mL (≈ 14.3 µM); in assay [3], 5 µg/mL (≈ 12 µM); with Melanoma tumor cell line [4], “Not Active”.
In the case of `CN(C)c1ccc(C(=NNc2ccc([N+](=O)[O-])cc2[N+](=O)[O-])c2ccc(N(C)C)cc2)cc1`, the IC50 is 5 µg/mL (≈ 11.1 µM) in the assay with Melanoma tumor cell line [5], 10 µg/mL (≈ 22.3 µM) in the assay on Colon carcinoma cell, “Not Active” in the assay filed under Homo sapiens [1] and 4.2 µg/mL (≈ 9.36 µM) in assay [3].
As to `O=[N+]([O-])c1ccc(N/N=C2\c3ccccc3-c3cccc(O)c32)c([N+](=O)[O-])c1`, the half-inhibitory concentration (IC50) in the assay on Colon carcinoma cell was > 5 µg/mL; in the assay listed under Homo sapiens [1], “Not Active”; in assay [3], 7.5 µg/mL (≈ 19.9 µM); with Melanoma tumor cell line [4] it was “Not Active”.
With `CCN(CC)c1ccc(C(=NNc2ccc([N+](=O)[O-])cc2[N+](=O)[O-])c2ccc(N(CC)CC)cc2)cc1`, the half-inhibitory concentration (IC50) in the assay on Melanoma tumor cell line [5] was 5 µg/mL (≈ 9.91 µM); in the assay with Colon carcinoma cell it was > 10 µg/mL; in the assay listed under Homo sapiens [1] it was “Not Active”; in assay [3] it was > 7 µg/mL.
As for `Nc1ccc(/C(=N/Nc2ccc([N+](=O)[O-])cc2[N+](=O)[O-])c2ccccc2N)cc1`, the IC50 is 6 µg/mL (≈ 15.3 µM) with Melanoma tumor cell line [5]; 8 µg/mL (≈ 20.4 µM) in the assay with Colon carcinoma cell; “Not Active” in the assay filed under Homo sapiens [1]; 2 µg/mL (≈ 5.1 µM) in the assay filed under Homo sapiens [2]; 0.7 µg/mL (≈ 1.78 µM) in assay [3].
On to `CC(=O)Oc1ccc(C(=NNc2ccc([N+](=O)[O-])cc2[N+](=O)[O-])c2ccc(OC(C)=O)cc2)cc1`, for which the IC50 in the assay on Melanoma tumor cell line [5], in the assay on Colon carcinoma cell, in the assay filed under Homo sapiens [2] and in the assay listed under Homo sapiens [6] was > 10 µg/mL in each case.
As for `CC(=O)Nc1ccc(C(=NNc2ccc([N+](=O)[O-])cc2[N+](=O)[O-])c2ccc(NC(C)=O)cc2)cc1`, the IC50 in the assay on Melanoma tumor cell line [5] is > 10 µg/mL; in the assay with Colon carcinoma cell, > 10 µg/mL; in the assay filed under Homo sapiens [1], “Not Active”; in the assay listed under Homo sapiens [2], > 10 µg/mL; in assay [3], > 10 µg/mL.
On to `Nc1ccc2c(NNc3ccc([N+](=O)[O-])cc3[N+](=O)[O-])c3cc(N)ccc3c(/N=N/c3ccc([N+](=O)[O-])cc3[N+](=O)[O-])c2c1`, for which the IC50 in the assay with Colon carcinoma cell was > 5 µg/mL; in the assay filed under Homo sapiens [1], “Not Active”; in the assay listed under Homo sapiens [2] it was > 5 µg/mL; in assay [3], > 5 µg/mL; in the assay on Melanoma tumor cell line [4] it was “Not Active”.
As for `O=[N+]([O-])c1ccc(/N=N/c2c3ccccc3c3c4c(cccc24)NN3)c([N+](=O)[O-])c1`, the IC50 in the assay with Colon carcinoma cell was > 5 µg/mL; in the assay filed under Homo sapiens [1], “Not Active”; in the assay listed under Homo sapiens [2] it was > 5 µg/mL; in assay [3] it was > 5 µg/mL; in the assay on Melanoma tumor cell line [4], “Not Active”.
Consider `O=[N+]([O-])c1ccc(N(Cc2ccccc2)N=c2c3ccccc3oc3ccccc23)c([N+](=O)[O-])c1`, for which the IC50 in the assay with Melanoma tumor cell line [5] was > 10 µg/mL; in the assay listed under Homo sapiens [1], “Not Active”; in the assay filed under Homo sapiens [2] it was > 10 µg/mL; in assay [3] it was > 10 µg/mL.
